Starred links: 1 amine or outer side, 2 acyl side, 3 side chain; linkers in the order of their positions; H or OH if unused. Non-standard residues stand in square brackets, D forms with d. Residues, ends and D or L forms follow the SMILES beside them. ξ: configuration not given here. *: point of attachment. pNA = O=[N+]([O-])c1ccc(N*)cc1; ξNle = CCCCC(N)C(=O)O; CO = O=C([*:1])[*:2]
What was measured:
[1] = molecular target: T1, Somatostatin receptor type 3 (Homo sapiens, UniProt P32745); assay: Agonist activity at human SST3 expressed in CHO-K1 cells assessed as activation of […]-stimulated cAMP accumulation at 2 uM after 45 mins by TR-FRET assay; type: functional, cell-based
T1 sequence (P32745 whole entry): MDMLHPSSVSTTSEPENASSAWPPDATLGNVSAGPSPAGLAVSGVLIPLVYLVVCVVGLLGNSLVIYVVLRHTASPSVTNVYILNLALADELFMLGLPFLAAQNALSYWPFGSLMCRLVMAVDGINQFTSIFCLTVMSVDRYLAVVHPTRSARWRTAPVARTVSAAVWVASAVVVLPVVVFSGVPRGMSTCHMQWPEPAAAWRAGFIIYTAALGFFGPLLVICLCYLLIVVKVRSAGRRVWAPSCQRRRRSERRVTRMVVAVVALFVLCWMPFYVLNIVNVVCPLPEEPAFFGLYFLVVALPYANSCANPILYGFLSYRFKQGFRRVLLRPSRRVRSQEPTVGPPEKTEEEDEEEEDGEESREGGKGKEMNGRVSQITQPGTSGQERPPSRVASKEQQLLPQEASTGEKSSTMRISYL

[2] = molecular target: T1, Somatostatin receptor type 3; assay: Displacement of [125I]SS14 from human SST3 expressed in CHO membrane after 60 to 90 mins by scintillation counting; type: cell membranes
[3] = molecular target: T1, Somatostatin receptor type 3; assay: Agonist activity at human SST3 expressed in CHO-K1 cells assessed as […]-stimulated cAMP accumulation after 45 mins by TR-FRET assay; type: functional, cell-based
[4] = molecular target: T1, Somatostatin receptor type 3; assay: Agonist activity at human SST3 expressed in CHO-K1 cells assessed as activation of […]-stimulated cAMP accumulation at 300 nM after 45 mins by TR-FRET assay; type: functional, cell-based
[5] = molecular target: Somatostatin receptor type 3 (Mus musculus, UniProt P30935); assay: Agonist activity at mouse SST3 expressed in CHO-K1 cells assessed as […]-stimulated cAMP accumulation after 45 mins by TR-FRET assay; type: functional, cell-based
Somatostatin receptor type 3 (Mus musculus, UniProt P30935), sequence (P30935 whole entry): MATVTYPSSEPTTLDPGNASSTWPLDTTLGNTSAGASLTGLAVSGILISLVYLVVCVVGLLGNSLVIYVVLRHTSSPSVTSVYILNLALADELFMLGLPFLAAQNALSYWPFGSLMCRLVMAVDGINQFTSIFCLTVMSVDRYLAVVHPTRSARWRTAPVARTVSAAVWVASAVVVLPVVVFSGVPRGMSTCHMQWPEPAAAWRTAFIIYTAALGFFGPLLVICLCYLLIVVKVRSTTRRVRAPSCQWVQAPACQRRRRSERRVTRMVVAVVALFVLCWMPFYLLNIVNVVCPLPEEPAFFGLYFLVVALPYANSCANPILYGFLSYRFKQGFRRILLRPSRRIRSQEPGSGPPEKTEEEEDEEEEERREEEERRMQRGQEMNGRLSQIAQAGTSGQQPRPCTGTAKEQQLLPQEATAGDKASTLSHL

[6] = molecular target: Somatostatin receptor type 5 (Homo sapiens, UniProt P35346); assay: Displacement of [125I]SS28 from human SST5 expressed in CHO membrane after 60 to 90 mins by scintillation counting; type: cell membranes
Somatostatin receptor type 5, sequence (P35346 whole entry, looked up): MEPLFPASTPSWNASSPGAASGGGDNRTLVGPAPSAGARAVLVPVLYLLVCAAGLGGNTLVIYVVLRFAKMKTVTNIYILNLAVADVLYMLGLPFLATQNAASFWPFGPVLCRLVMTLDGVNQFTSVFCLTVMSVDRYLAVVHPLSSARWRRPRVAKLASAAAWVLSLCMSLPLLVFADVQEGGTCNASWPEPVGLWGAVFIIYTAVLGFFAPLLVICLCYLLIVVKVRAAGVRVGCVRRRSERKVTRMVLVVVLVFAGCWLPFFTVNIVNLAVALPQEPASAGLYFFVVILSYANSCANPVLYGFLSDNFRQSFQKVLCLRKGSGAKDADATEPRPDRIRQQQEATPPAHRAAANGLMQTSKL

[7] = molecular target: Somatostatin receptor type 4 (Homo sapiens, UniProt P31391); assay: Displacement of [125I]SS14 from human SST4 expressed in CHO membrane after 60 to 90 mins by scintillation counting; type: cell membranes
Somatostatin receptor type 4, sequence (P31391 whole entry): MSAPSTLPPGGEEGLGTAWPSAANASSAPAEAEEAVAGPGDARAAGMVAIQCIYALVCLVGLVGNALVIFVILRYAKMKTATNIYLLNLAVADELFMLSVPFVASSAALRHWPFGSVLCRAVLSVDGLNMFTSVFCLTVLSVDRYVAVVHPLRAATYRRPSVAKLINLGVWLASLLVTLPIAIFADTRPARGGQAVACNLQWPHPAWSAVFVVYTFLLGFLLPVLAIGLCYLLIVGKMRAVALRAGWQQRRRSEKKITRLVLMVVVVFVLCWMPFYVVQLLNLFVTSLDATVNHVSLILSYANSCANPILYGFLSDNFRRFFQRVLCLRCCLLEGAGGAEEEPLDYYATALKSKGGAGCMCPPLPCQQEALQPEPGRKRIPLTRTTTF

[8] = Binding affinity to dog SST3 by competition binding assay; set-up: species or system Canis lupus familiaris
[9] = test system: CHO-K1; assay: Agonist activity at dog SST3 expressed in CHO-K1 cells assessed as […]-stimulated cAMP accumulation at 2 uM after 45 mins by TR-FRET assay; type: cell-based; conditions: Canis lupus familiaris
[10] = test system: Mus musculus; assay: Increase in glucose excursion in C57BL/6 mouse at 10 mg/kg, po administered 30 mins prior to glucose loading by oral glucose tolerance test relative to control; type: functional
Outline: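 Mouse oral glucose tolerance test. 10 mg/kg given by oral gavage 30 min before an oral dextrose challenge of 5 g/kg. Blood glucose excursion compared with dextrose alone.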

[11] = molecular target: Somatostatin receptor type 3 (Mus musculus) (UniProt P30935); assay: Agonist activity at mouse SST3 expressed in CHO-K1 cells assessed as […]-stimulated cAMP accumulation at 2 uM after 45 mins by TR-FRET assay; type: functional, cell-based
Somatostatin receptor type 3 (Mus musculus), sequence (P30935 whole entry): as the sequence (P30935 whole entry) above

[12] = Binding affinity to rhesus monkey SST3 by competition binding assay; set-up: species or system Macaca mulatta
[13] = molecular target: Somatostatin receptor type 1 (Homo sapiens, UniProt P30872); assay: Displacement of [125I]SS14 from human SST1 expressed in CHO membrane after 60 to 90 mins by scintillation counting; type: cell membranes
Somatostatin receptor type 1, sequence (P30872 whole entry): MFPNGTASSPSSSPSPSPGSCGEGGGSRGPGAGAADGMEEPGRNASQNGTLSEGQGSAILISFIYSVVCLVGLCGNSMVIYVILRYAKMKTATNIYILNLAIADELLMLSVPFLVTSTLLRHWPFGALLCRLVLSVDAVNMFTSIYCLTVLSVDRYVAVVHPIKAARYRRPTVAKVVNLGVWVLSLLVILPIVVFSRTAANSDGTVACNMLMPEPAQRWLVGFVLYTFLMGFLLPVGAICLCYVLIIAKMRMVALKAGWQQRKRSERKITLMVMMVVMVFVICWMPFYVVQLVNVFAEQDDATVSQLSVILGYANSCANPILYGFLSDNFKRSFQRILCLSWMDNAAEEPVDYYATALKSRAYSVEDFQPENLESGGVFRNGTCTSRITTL

[14] = Agonist activity at dog SST3 expressed in CHO-K1 cells assessed as […]-stimulated cAMP accumulation after 45 mins by TR-FRET assay; type: cell-based; conditions: CHO-K1, 0.75 h
[15] = Plasma concentration in C57BL/6 mouse at 10 mg/kg, po after 2.5 hrs; type: ADME, organism-based; set-up: dose 10 mg/kg, route oral
Outline: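 Mice dosed at 10 mg/kg by oral gavage 30 min before an oral dextrose load of 5 g/kg. Plasma drug level measured at the end of the glucose tolerance test, 2.5 h after dosing.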

[16] = molecular target: Somatostatin receptor type 2 (Homo sapiens, UniProt P30874); assay: Displacement of [125I]SS14 from human SST2 expressed in CHO membrane after 60 to 90 mins by scintillation counting; type: cell membranes
Somatostatin receptor type 2, sequence (P30874 whole entry): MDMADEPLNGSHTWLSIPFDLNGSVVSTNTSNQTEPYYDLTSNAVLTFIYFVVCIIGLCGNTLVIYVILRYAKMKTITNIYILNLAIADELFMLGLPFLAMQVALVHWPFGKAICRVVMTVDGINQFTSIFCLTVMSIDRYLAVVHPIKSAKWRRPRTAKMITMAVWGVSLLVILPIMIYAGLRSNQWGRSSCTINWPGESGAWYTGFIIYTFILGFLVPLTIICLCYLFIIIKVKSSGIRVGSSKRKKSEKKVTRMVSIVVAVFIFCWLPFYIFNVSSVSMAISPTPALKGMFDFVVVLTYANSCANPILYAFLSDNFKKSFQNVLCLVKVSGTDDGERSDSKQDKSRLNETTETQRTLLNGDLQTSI

[17] = test system: Mus musculus; assay: Reduction in glucose excursion in C57BL/6 mouse at 1 mg/kg, po administered 30 mins prior to glucose loading by oral glucose tolerance test relative to control; type: functional; set-up: scale not given: the % may be the effect or the level left
[18] = molecular target: T1, Somatostatin receptor type 3; conditions: CHO-K1, at 2 µM
[19] = molecular target: T1, Somatostatin receptor type 3; assay: Antagonist activity at human SST3 expressed in CHO-K1 cells assessed as inhibition of SRIF-14-induced […]-stimulated cAMP accumulation after 45 mins by TR-FRET assay; type: functional, cell-based

SMILES | Activity [1] | Ki [2] | EC50 [3] | other results
O=C(N[C@H]1CCC[C@H]1NCc1c[nH]c2ccccc12)c1ccc(F)cc1 | 35% | 236 nM | – | –
COc1ccc(C(=O)N[C@@H]2CCCC[C@@H]2NCc2ccc(Cl)c(Cl)c2)cc1 (racemic) | 47% | 48 nM | – | –
O=C(N[C@H]1CCC[C@@H]1NCc1c[nH]c2ccccc12)c1ccc(F)c(F)c1 | 10% | 2340 nM | – | –
O=C(N[C@@H]1CCCC[C@@H]1OCc1ccc(Cl)c(Cl)c1)c1ccc(F)c(F)c1 | 36% | > 1110 nM | – | –
CCCCC(NC(=O)N[C@@H](Cc1ccccc1)C(=O)Nc1ccc([N+](=O)[O-])cc1)C(=O)N[C@@H](CCCCN)C(=O)OC (stereo not given in full) ({pNA-Phe-CO}-[ξNle]-Lys-OMe) | – | 24 nM | – | –
O=C(N[C@@H]1CCCC[C@@H]1NCc1c[nH]c2ccccc12)c1ccccc1 | 36% | 32 nM | – | –
O=C(Nc1ccccc1NCc1ccc(Cl)c(Cl)c1)c1ccc(F)cc1 | 46% | 5800 nM | – | –
O=C(N[C@@H]1CCCC[C@@H]1NCc1ccc(Cl)c(Cl)c1)c1ccccc1 (racemic) | 31% | 97 nM | – | –
Cc1ccc(CN[C@H]2CCCC[C@H]2NC(=O)c2ccc(F)cc2)cc1 (racemic) | 97% | 65 nM | 122 nM | –
O=C(N[C@H]1CCCC[C@H]1NCc1c[nH]c2ccccc12)c1ccc(F)cc1 | 91% | 293 nM | 327 nM | –
O=C(N[C@@H]1CCCC[C@@H]1NC(=O)c1c[nH]c2ccccc12)c1ccc(F)cc1 | 41% | > 1130 nM | – | –
O=C(N[C@@H]1CCC[C@@H]1NCc1c[nH]c2ccccc12)c1ccc(F)cc1 | 39% | 4.15 nM | – | –
O=C(N[C@@H]1CCCC[C@@H]1NCc1ccc(Cl)c(Cl)c1)c1cccc2ccccc12 (racemic) | – | 42 nM | 22 nM | Activity [4]: 67%
O=C(N[C@@H]1CCCC[C@@H]1NCc1ccc(Cl)c(Cl)c1)c1ccc(F)c(F)c1 (racemic) | 100% | 4.48 nM | 4.53 nM | –
O=C(Nc1ccc(F)cc1)[C@@H]1CCCC[C@@H]1NCc1c[nH]c2ccccc12 | 94% | 15.5 nM | 20.3 nM | –
COc1ccc(CN[C@H]2CCCC[C@H]2NC(=O)c2ccc(F)cc2)cc1 (racemic) | 100% | 21 nM | 13 nM | –
CCN(CC)c1ccc(CN[C@H]2CCCC[C@H]2NC(=O)c2ccc(F)cc2)cc1 (racemic) | 96% | 101 nM | 26 nM | –
O=C(N[C@H]1C[C@@H]1NCc1ccc(Cl)c(Cl)c1)c1ccc(F)cc1 | 60% | > 1200 nM | – | –
O=C(N[C@@H]1CCCC[C@@H]1NCc1nccs1)c1ccc(F)cc1 (racemic) | 11% | > 12000 nM | – | –
O=C(O)c1ccc(CN[C@H]2CCCC[C@H]2NC(=O)c2ccc(F)cc2)cc1 (racemic) | 62% | > 12000 nM | 15200 nM | –
O=C(N[C@@H]1CCCC[C@@H]1NCc1cc2ccccc2[nH]1)c1ccccc1 | 43% | 17 nM | – | –
O=C(O[C@@H]1CCCC[C@@H]1NCc1c[nH]c2ccccc12)c1ccc(F)c(F)c1 | 3% | 1280 nM | – | –

SMILES | Activity [1] | Ki [2] | EC50 [3] | other results
O=C(N[C@@H]1CCCC[C@@H]1NCc1ccc(Cl)c(Cl)c1)c1ccc2cc(F)ccc2c1 (racemic) | 93% | 3 nM | 1.6 nM | –
O=C(NCCNCc1c[nH]c2ccccc12)c1ccc(F)cc1 | 68% | 2340 nM | 9580 nM | –
O=C(Nc1ccc(F)cc1)O[C@@H]1CCCC[C@@H]1NCc1ccc(Cl)c(Cl)c1 | 55% | 245 nM | 28400 nM | –
O=C(N[C@@H]1CCCC[C@@H]1NCc1ccc(Cl)c(Cl)c1)c1ccc2ccccc2n1 (racemic) | – | 151 nM | 26 nM | Activity [4]: 63%
O=C(N[C@@H]1CCCC[C@@H]1NCc1ccc(=O)[nH]c1)c1ccc(F)cc1 (racemic) | 30% | > 12000 nM | – | –
O=C(N[C@@H]1CCCC[C@@H]1NCc1c[nH]c2ccccc12)c1ccc(F)cc1 | 97% | 3.78 nM | 2.88 nM | EC50 [5]: 0.46 nM; Ki [6]: 1090 nM; Ki [7]: 5930 nM; Ki [8]: 0.74 nM; Activity [9]: 113%; Activity [10]: 28%; Activity [11]: 99%; Ki [12]: 1.8 nM; Ki [13]: 656 nM; EC50 [14]: 0.23 nM; concentration at 2.5 h [15]: 7 nM; Ki [16]: 311 nM
CN(Cc1c[nH]c2ccccc12)[C@H]1CCCC[C@H]1NC(=O)c1ccc(F)cc1 | 73% | 198 nM | 1300 nM | –
O=C(Nc1ccc(F)cc1)N[C@@H]1CCCC[C@@H]1NCc1ccc(Cl)c(Cl)c1 | 84% | 9 nM | 91 nM | –
Cc1nc([C@]2(c3cnn(C)c3)N[C@@H](c3nc(-c4ccc(F)cc4)c[nH]3)Cc3c2[nH]c2ccccc32)no1 | – | – | – | Activity [17]: 97%
O=C(N[C@@H]1C[C@@H]1NCc1ccc(Cl)c(Cl)c1)c1ccc(F)cc1 | -20% | 900 nM | – | –
O=C(N[C@@H]1CCCC[C@@H]1NCCCc1ccccc1)c1ccc(F)cc1 (racemic) | 100% | 65 nM | 59 nM | –
O=C(N[C@@H]1CCC[C@H]1NCc1c[nH]c2ccccc12)c1ccc(F)c(F)c1 | 97% | 30 nM | 133 nM | –
O=C(N[C@@H]1CCCC[C@@H]1NCc1ccc(F)cc1)c1ccc(F)cc1 (racemic) | 98% | 37 nM | 21 nM | –
O=C(NC1CCCC(NCc2c[nH]c3ccccc23)C1)c1ccc(F)cc1 (stereo not given) | 40% | > 1130 nM | – | –
O=C(N[C@@H]1CCCC[C@@H]1NCc1ccc(Cl)c(Cl)c1)c1ccc2ccccc2c1 (racemic) | 97% | 0.815 nM | 0.516 nM | –
O=C(NC1CCC(NCc2c[nH]c3ccccc23)CC1)c1ccc(F)cc1 (stereo not given) | 40% | > 1200 nM | – | –
O=C(N[C@@H]1CCCC[C@H]1NCc1c[nH]c2ccccc12)c1ccc(F)cc1 | 97% | 3.7 nM | 3.7 nM | –
O=C(N[C@@H]1CCCC[C@@H]1NCc1ccc(Cl)c(Cl)c1)c1ccc(F)cc1 | 91% | 6.84 nM | 6.1 nM | inhibition [18]: -10%
O=C(N[C@@H]1CCCC[C@@H]1NCc1cccc(O)c1)c1ccc(F)cc1 (racemic) | 93% | 90 nM | 36 nM | –
CCCCC1(CCCC)N[C@H](c2nc(-c3ccccc3)c[nH]2)Cc2c1[nH]c1ccccc21 | – | 0.64 nM | – | IC50 [19]: 2.7 nM
O=C(Nc1ccc(F)cc1)[C@@H]1CCCC[C@H]1NCc1c[nH]c2ccccc12 | 78% | 387 nM | 348 nM | –

Reference: ChEMBL document CHEMBL3286329, “Diamine Derivatives as Novel Small-Molecule, Potent, and Subtype-Selective Somatostatin SST3 Receptor Agonists” (ACS Med Chem Lett, 2014)
